This is an account of results in PubChem BioAssay AID504382 (The Scripps Research Institute Molecular Screening Center, 2011).

Among all 2,500 compounds or so, about 460 (18%) were called active. These entries were drawn from the full list. Unmarked numbers belong to inactive results.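 How the source made its calls: active means mean activation above a cutoff of low control average plus 3 SD from the earlier screen (cut at about 12% in these data); inactive means the rest.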

The assay is described as follows: IANBD-channel fluorescence artefacts in buffer – biochemical, artefact control for cardiac RTF calcium sensitizer project, confirmation (AID 504382). The settings on record: IANBD fluorescence interference counterscreen, EC20 Ca2+, at 7.2 µM, active compounds read high, scaled: EC20 calcium 0, EC100 calcium 100. In outline:
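Medium: MOPS/KCl/MgCl2/EGTA/NTA/DTT buffer, pH 7.2 | Reagent: EC20 calcium, 0.472 mM | Compound dosing: 7.2 µM single dose | Times: 15 min compound exposure at 25 °C | Signal: Fluorescence, 480/540 nm | Measure: Interference relative to controls | Repeats: Triplicate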
In general terms: Counterscreens check selectivity or assay interference.
Take `C=CCNc1nnc(SCC(=O)N2CCC(C(N)=O)CC2)s1`: the fluorescence artifact activation is 2.23%.

In the case of `COC(=O)[C@@]1(Cc2ccc(OC)cc2)[C@@H]2C(=CC(=O)[C@H]2CC(=O)C(=O)N2CCCC2)CN1C(=O)c1ccccc1`, the fluorescence artifact activation is 15% (active).

Take `O=[N+]([O-])c1ccc(/C=C/C2=NN(c3ccccc3)C(c3ccco3)C2)cc1` (configuration not stated): the fluorescence artifact activation is 6.35%.

Regarding `COc1cccc2cc(-c3nc(-c4cccs4)cs3)c(=O)oc12`, the fluorescence artifact activation was -0.05%.

As to `CC(C)c1ccc(NS(=O)(=O)c2cccc3cccnc23)cc1`, the fluorescence artifact activation is 168% (active).

As for `COc1ccc2c(c1)cc(C(=O)N[C@@H](CCSC)C(=O)N1CCC[C@H]1C(=O)O)n2C`, the fluorescence artifact activation was 1.37%.

Take `O=C(c1cc(-c2cccs2)nn1-c1ccccc1)N1CCN(S(=O)(=O)c2ccccc2)CC1`: the fluorescence artifact activation is 2.28%.

Consider `CN(C)CCOc1ccccc1C(C)(C)C`, for which the fluorescence artifact activation is 0.06%.

For `CCN(CC)c1ccc2cc(S(=O)(=O)c3ccc(C)cc3)c(=O)oc2c1`, the fluorescence artifact activation was 9.02%.

For the molecule `CC(C)Sc1nc2ccc(Br)cc2[nH]1`, the fluorescence artifact activation is 10.8%.

Turning to `Nc1c(C(=O)C2CC2)sc2nc(-c3ccccc3)cc(C(F)(F)F)c12`, the fluorescence artifact activation is 8.48%.

In the case of `Cc1ccc(N2CN(Cc3cccnc3)CNC2=S)cc1`, the fluorescence artifact activation is 0.4%.

As for `COc1ccc(N/C=C2\C(=O)CCc3c2oc2cc(Cl)c(O)c(Cl)c32)cc1`, the fluorescence artifact activation was 12.7% (active).

For `Cc1c(C=O)c2ccccn2c1C(=O)c1cccs1`, the fluorescence artifact activation is 3.43%.

As for `N=C1c2ccccc2CN1c1ccc(S(=O)(=O)N2CCCCC2)cc1`, the fluorescence artifact activation is 9.61%.

Turning to `CC(Oc1ccc(S(=O)(=O)N2CCCC2)cc1[N+](=O)[O-])C(=O)N(C)c1ccccc1` (configuration not stated), the fluorescence artifact activation is 0.2%.

In the case of `O=C(Nc1ccc(Cl)cn1)C1CCN(S(=O)(=O)c2cccs2)CC1`, the fluorescence artifact activation was 74.6% (active).

Turning to `CCCCOc1cccc(C2C(C(=O)c3cccs3)=C(O)C(=O)N2Cc2cccnc2)c1` (configuration not stated), the fluorescence artifact activation was -0.01%.

With `COc1cccc(N=C2NC(=O)/C(=C/c3cc([N+](=O)[O-])ccc3O)S2)c1`, the fluorescence artifact activation is 0.01%.

Turning to `COc1cc(/C=C2/SC(=S)N(Cc3ccccc3)C2=O)cc(Cl)c1O`, the fluorescence artifact activation was 1800% (active).

As for `CC(=O)c1cccc(Nc2cc(C)nc3ccc(C)cc23)c1`, the fluorescence artifact activation is 4.88%.

Take `COc1ccccc1NCC(=O)NC(=O)NC1CCCCC1`: the fluorescence artifact activation was 0.02%.

As to `CC(C)c1ccc(N2C(=O)/C(=C/N(C)C)SC2=S)cc1`, the fluorescence artifact activation was 18.9% (active).

For the molecule `COc1cc(C2C3CN(C)CC=C3C(C#N)=C(N)C2(C#N)C#N)ccc1OC(C)C` (configuration not stated), the fluorescence artifact activation is 16.8% (active).

On to `COCCOC(=O)/C(=C/c1ccc(OC(=O)c2ccccc2)cc1)C(C)=O`, for which the fluorescence artifact activation is 4.54%.

On to `Cn1c(CCNC(=O)c2ccco2)nc2ccccc21`, for which the fluorescence artifact activation was 350% (active).

Turning to `COCCCn1c(=O)/c(=C\c2ccccc2OC(C)C)s/c1=C(/C#N)C(=O)Nc1ccc(C(=O)O)cc1`, the fluorescence artifact activation is 0.05%.

As for `CN1CCS/C1=C/C=C1/SC(=S)N(Cc2ccccc2)C1=O`, the fluorescence artifact activation was -0.03%.

Take `CCCNC(=O)Cn1c(=O)/c(=C\c2ccc(-c3ccc([N+](=O)[O-])cc3)o2)s/c1=C\C(=O)C(C)(C)C`: the fluorescence artifact activation was 8.2%.

Take `O=C(Nc1ccc(S(=O)(=O)Nc2ncccn2)cc1)c1nn(Cc2ccccc2)c(=O)c2ccccc12`: the fluorescence artifact activation is 303% (active).

For the molecule `COc1cccc(/C=N/Nc2nnc(C)n2N)c1O`, the fluorescence artifact activation is 0.12%.

On to `O=C1NC(=NCc2ccccc2)S/C1=C\c1ccccc1`, for which the fluorescence artifact activation was 14.6% (active).

For `O=C(O)C1=C[C@H](c2ccccc2)C[C@H](OCc2ccc(CO)cc2)O1`, the fluorescence artifact activation was 0.07%.

As to `O=c1cc(-c2ccccc2)oc2ccc(Br)cc12`, the fluorescence artifact activation is 0.06%.

For `Cc1ccc(NC(=O)C(C)Sc2nnc(C)n2C2CC2)cc1S(=O)(=O)N1CCOCC1` (configuration not stated), the fluorescence artifact activation is 0.96%.

Consider `COC(=O)C[n+]1cccc2ccccc21`, for which the fluorescence artifact activation is 81.3% (active).

As for `COc1ccc(S(=O)(=O)N2CCSC2)cc1C`, the fluorescence artifact activation was 0.17%.

Take `CCC1(CC)C(=O)Nc2ccccc21`: the fluorescence artifact activation is -0.02%.

Regarding `Cc1ccc(Cl)c(NC(=O)CN(C)CC(=O)Nc2ccc(F)c(F)c2F)c1Cl`, the fluorescence artifact activation was 0.02%.

With `Cc1cc(C(=O)COc2cccc3cccnc23)c(C)n1C`, the fluorescence artifact activation is 21.4% (active).

For `Cc1nnc(NC(=O)CS(=O)(=O)Cc2ccccc2)s1`, the fluorescence artifact activation is -0.07%.

For the molecule `Cc1ccc2[nH]cc(/C=C/c3cc[n+](C)cc3)c2c1`, the fluorescence artifact activation is -0.07%.

Consider `CCn1c(O)c(/C=N/N=C/c2ccc(OC)cc2)c2cc(C3=NNC(=O)CC3)ccc21`, for which the fluorescence artifact activation was 5.84%.

Turning to `CN(C)c1ccc(NC2=C([N+](=O)[O-])CS(=O)(=O)C2)cc1`, the fluorescence artifact activation is 3.15%.

For the molecule `COc1cc(/C=C/C(=O)/C=C(O)/C=C/c2ccc(O)c(OC)c2)ccc1O`, the fluorescence artifact activation was 110% (active).

As for `COc1cc(OC)c(C(=O)NC2CCCCCC2)cc1OC`, the fluorescence artifact activation is -0.01%.

Consider `Cc1ccc(CNC(=O)c2ccc(S(=O)(=O)N3CCCCC3)cc2)cc1`, for which the fluorescence artifact activation was -0.06%.

In the case of `Cc1ccc(-n2nnnc2C(=Cc2ccc(N(C)C)cc2)c2nnnn2-c2ccc(C)cc2)cc1`, the fluorescence artifact activation is 0.09%.

Turning to `CN(C)c1ccc(/C=C2\CCC/C(=C\c3ccccc3)C2=O)cc1`, the fluorescence artifact activation is 0.02%.

For `NC(=O)CC(NC(=O)c1ccc(Br)cc1)c1ccc(N2CCN(c3ccc(F)cc3)CC2)c([N+](=O)[O-])c1` (configuration not stated), the fluorescence artifact activation is 13.7% (active).

Take `O=C(Nc1ccccc1OC(=O)c1ccccc1)c1ccccc1`: the fluorescence artifact activation is 45% (active).

On to `CC[C@@]1(O)C(=O)OCc2c1cc1n(c2=O)Cc2cc3c(CN(C)C)c(O)ccc3nc2-1`, for which the fluorescence artifact activation is 6.14%.

Turning to `COc1ccc(O)c(/C=N/c2nc3ccccc3n2C)c1`, the fluorescence artifact activation is 0.05%.

With `Cc1cccc(Nc2c([N+](=O)[O-])c(=O)oc3ccccc23)c1`, the fluorescence artifact activation is 7.76%.

For the molecule `OCC[n+]1ccc(/C=C/c2c[nH]c3ccccc23)cc1`, the fluorescence artifact activation is 0%.

As to `CSC1=NSC2=NC(=O)/C(=C/c3coc4ccccc4c3=O)C(=N)N12`, the fluorescence artifact activation was 0.27%.

Regarding `CCOc1cc(N2CCOCC2)c(OCC)cc1NC(=O)CCS(=O)(=O)c1ccc(Cl)cc1`, the fluorescence artifact activation is 9.02%.

For `CCOC(=O)CNc1ccc2c(c1)OCO2`, the fluorescence artifact activation is 2.35%.

As for `CC(=O)c1nnn(-c2nc(N3CCCC3)nc(N(c3ccccc3)c3ccccc3)n2)c1C`, the fluorescence artifact activation is 0.23%.

As for `CC(=O)N(c1ccccc1)C1SC(=O)N(c2ccccc2)C1=O` (configuration not stated), the fluorescence artifact activation was 0.05%.

For the molecule `Cc1cccc2cc3c(N)c(C(=O)N4CCc5ccccc54)sc3nc12`, the fluorescence artifact activation was -0.06%.

Turning to `CNc1ccc2c3c(cccc13)C(=O)N(C)C2=O`, the fluorescence artifact activation is 40.8% (active).

Take `O=C(CO/N=C/c1ccccc1OC(F)F)NCc1cccs1`: the fluorescence artifact activation was 16.6% (active).

For the molecule `CCn1cc(C(=O)NCCC(=O)NCCO)c(=O)c2cc3c(cc21)OCO3`, the fluorescence artifact activation is 9.79%.

As to `CCOC(=O)C1=C(C)N(CCCCCC(=O)O)C(=O)NC1c1ccccc1Cl` (configuration not stated), the fluorescence artifact activation is 0.06%.

With `COc1cc(OC)cc(C(=O)N(Cc2ccco2)c2c(N)n(Cc3ccccc3)c(=O)[nH]c2=O)c1`, the fluorescence artifact activation was 0.01%.

As for `O=[N+]([O-])c1cc(-c2nc(-c3ccncc3)no2)ccc1Cl`, the fluorescence artifact activation is -0.06%.

Turning to `O=C(N/C(=C/c1cn(-c2ccccc2)nc1-c1ccccc1)C(=O)N1CCOCC1)c1ccc(Cl)cc1Cl`, the fluorescence artifact activation was 3.44%.

Turning to `CCOCCCNc1ccc(-c2ccccc2)nn1`, the fluorescence artifact activation is 1.31%.

For `CCOc1ccc(NC(=S)c2ccncc2)cc1`, the fluorescence artifact activation was 0.07%.

For `CCCn1c(=N)n(CC(O)c2ccco2)c2ccccc21` (configuration not stated), the fluorescence artifact activation is 0.03%.

`COc1ccc(CC(=O)NNC(=O)c2ccncc2)cc1`: the fluorescence artifact activation was 0.18%.

For `CCC(/C=C1\Oc2ccc(OC)cc2N1C)=C\c1sc2ccccc2[n+]1CCCS(=O)(=O)[O-]`, the fluorescence artifact activation was 4.9%.

As to `O=C(c1cnc2ccccc2n1)N1CCN(c2ccc(C(F)(F)F)cn2)CC1`, the fluorescence artifact activation was 5.21%.

As to `CCCC(=O)Nc1ccc(-c2cnc(-c3ccc(NC(=O)CCC)cc3)nc2)cc1`, the fluorescence artifact activation was 0.08%.

Regarding `CCOCCCNC(=S)NCCCNc1nc2c(C)cc(C)cc2cc1C#N`, the fluorescence artifact activation was 0.14%.

`COc1ccc(/C=N/NC(=O)C(Cc2c[nH]c3ccccc23)NC(=O)OCC(C)C)cc1[N+](=O)[O-]` (configuration not stated): the fluorescence artifact activation was 0.1%.

`Cc1nc(NC(=O)c2ccccc2[N+](=O)[O-])sc1C(=O)N(C)C`: the fluorescence artifact activation is 0.02%.

For the molecule `CC(C)CCN1C(=O)c2cccc3c(N)ccc(c23)C1=O`, the fluorescence artifact activation was 1.45%.

Regarding `O=C(O)c1cc(-c2ccc(/C=C3/SC(=S)N(Cc4ccccc4)C3=O)o2)ccc1Cl`, the fluorescence artifact activation is 0.02%.

For `COc1ccccc1N=Cc1c(C)c(C#N)c2[nH]c3ccccc3n2c1=O`, the fluorescence artifact activation was -0.03%.

With `Cc1ccc(S(=O)(=O)/N=C2/NC(=O)/C(=C/c3cc([N+](=O)[O-])ccc3O)S2)cc1`, the fluorescence artifact activation is 1.59%.

Regarding `COC(=O)c1ccc(NC(=O)c2snnc2-c2ccccc2)cc1`, the fluorescence artifact activation is 1.82%.

Regarding `O=C(NC(=S)Nc1ccc2oc(=O)ccc2c1)c1ccco1`, the fluorescence artifact activation was 33.8% (active).

In the case of `COCCNC(=O)/C(C#N)=C/c1ccc(N2CCOCC2)o1`, the fluorescence artifact activation is -0.05%.

Turning to `Cc1cc(C)n(-c2ccc([N+](=O)[O-])cc2-c2nn[nH]n2)n1`, the fluorescence artifact activation was 2.39%.

In the case of `O=C1/C(=C/C=C/c2ccccc2)Oc2c1ccc(O)c2CN1CCN(CCO)CC1`, the fluorescence artifact activation is 46.6% (active).

On to `C#CC[N+](C)(C)CCCCCCCCCC`, for which the fluorescence artifact activation was 13.8% (active).

In the case of `Cc1cc(C(=O)NNC(=S)Nc2ccccc2C)cs1`, the fluorescence artifact activation was 1.65%.

Take `COC(=O)Cn1c(C)c(/C=C/c2cc[n+](C)cc2)c2ccccc21`: the fluorescence artifact activation is 0.1%.

Turning to `Cc1c(O)c(=O)c2ccccc2n1C`, the fluorescence artifact activation was 2.22%.

On to `CC(O)Cc1cn([C@@H](CCCCN)C(=O)N2CCNCC2)nn1` (some centres not stated), for which the fluorescence artifact activation is 0.06%.
